Results on two compounds are retold here after paper PMC3181111 (ACS chemical neuroscience, 2011).

In this experiment the test system is male C57BL/6J mice. Description: Mouse tail suspension test. It counts as in vivo. Conditions: 30 minutes, vs water vehicle. The method in brief:
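Mice suspended by the tail with adhesive tape from a metal bar 30 cm high. Drugs given i.p. 30 min before testing. Reference inhibitors were in sterile water; test compounds were in DMSO at 2% (0.01 mL/g) or 100% (0.002 mL/g). Immobility time was scored by a blinded observer from 6-min video, n = 7–9, with one-way ANOVA and Tukey posthoc.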

As for `COCCCC/C(=N\OCCN)c1ccc(C(F)(F)F)cc1` [fluvoxamine], for the setting “10 mg/kg i.p.”, the “Immobility time in tail suspension test” value is listed as “decreased immobility times”.

As for `CNCCCN1c2ccccc2CCc2ccccc21` [desipramine], the “Immobility time in tail suspension test” value (3 mg/kg i.p.) is “decreased immobility times”.
